Experimental data taken from ChEMBL document CHEMBL1134118, “Inhibition of serine proteases: activity of 1,3-diazetidine-2,4-diones” (Bioorg Med Chem Lett, 2001).
Active and inactive are the calls of the source. The calls are words filed in the database; no cut-off is given here.

Legend:
[1] = biological target: T1, Chymase (Homo sapiens, UniProt P23946); test: Compound was evaluated for its inhibitory activity against human Serine protease chymase up to a concentration > 10000 nM; NA= not active
T1 sequence (P23946 whole entry): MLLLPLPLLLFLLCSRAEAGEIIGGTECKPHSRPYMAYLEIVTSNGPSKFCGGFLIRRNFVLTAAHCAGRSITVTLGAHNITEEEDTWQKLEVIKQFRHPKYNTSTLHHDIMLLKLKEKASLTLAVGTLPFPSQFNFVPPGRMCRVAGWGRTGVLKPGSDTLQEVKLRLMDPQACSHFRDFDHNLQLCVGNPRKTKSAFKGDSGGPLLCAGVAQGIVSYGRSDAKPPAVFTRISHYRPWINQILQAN
Summary of the method: (§1)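 Purified human chymase preincubated with inhibitor (DMSO solution) for 30 min at 37 °C in 0.1 M Tris–HCl pH 8.0 with 1.8 M NaCl. Reaction started with succinyl-Ala-Ala-Pro-Phe-p-nitroanilide. Absorbance at 405 nm read after 2 h at 37 °C. IC50 calculated from inhibition of p-nitroaniline formation at each concentration.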

[2] = biological target: T1, Chymase; test: Compound was evaluated for its inhibitory activity against human Serine protease chymase; summary of the method: as §1
[3] = Half life was determined; assay type: ADME; details: sodium methoxide 10 mM in methanol, 21 °C
Summary of the method: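 Chemical stability: 1 μmol compound added to 1 mL of 10 mM sodium methoxide in methanol, stirred at 21 °C. Aliquots removed every 2 h and analysed by reverse-phase HPLC to give t1/2.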

[4] = biological target: T2, Serine protease 1 (Bos taurus, UniProt P00760); test: Compound was evaluated for its inhibitory activity against bovine pancreatic trypsin
T2 sequence (P00760 whole entry): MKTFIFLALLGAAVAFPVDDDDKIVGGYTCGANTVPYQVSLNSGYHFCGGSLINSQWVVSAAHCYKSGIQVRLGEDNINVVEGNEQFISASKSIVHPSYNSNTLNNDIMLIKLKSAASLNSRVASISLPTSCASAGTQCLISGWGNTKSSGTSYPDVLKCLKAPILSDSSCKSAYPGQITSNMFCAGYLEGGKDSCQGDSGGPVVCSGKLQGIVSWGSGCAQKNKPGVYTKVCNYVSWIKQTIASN
Summary of the method: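 Purified trypsin with a chromogenic substrate. Buffer 50 mM Tris-HCl pH 8.0 containing 2 mM CaCl2.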

[5] = biological target: Prothrombin (Homo sapiens, UniProt P00734); test: Compound was evaluated for its inhibitory activity against human thrombin
Summary of the method: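 Purified thrombin with a chromogenic substrate. Buffer 0.1 M Tris-HCl pH 8.0 containing 10 mM CaCl2 and 0.1 M NaCl.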

[6] = biological target: T3, Plasminogen (Homo sapiens, UniProt P00747); test: Compound was evaluated for its inhibitory activity against human plasmin
T3 sequence (P00747 97-580 limits assumed): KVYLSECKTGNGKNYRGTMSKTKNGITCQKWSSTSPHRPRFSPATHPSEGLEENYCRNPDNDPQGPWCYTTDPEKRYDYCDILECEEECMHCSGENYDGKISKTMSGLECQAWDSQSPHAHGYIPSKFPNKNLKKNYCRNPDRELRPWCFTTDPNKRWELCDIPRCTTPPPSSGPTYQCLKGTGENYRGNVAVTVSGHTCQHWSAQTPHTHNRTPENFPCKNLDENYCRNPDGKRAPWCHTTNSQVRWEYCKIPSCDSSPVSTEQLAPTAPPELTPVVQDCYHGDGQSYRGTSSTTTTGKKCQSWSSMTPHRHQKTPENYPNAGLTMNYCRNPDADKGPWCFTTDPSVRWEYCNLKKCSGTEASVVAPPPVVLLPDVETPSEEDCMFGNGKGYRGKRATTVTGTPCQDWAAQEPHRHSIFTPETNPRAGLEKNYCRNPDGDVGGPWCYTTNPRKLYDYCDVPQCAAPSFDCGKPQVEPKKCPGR
T3 sequence (P00747 581-810 limits assumed): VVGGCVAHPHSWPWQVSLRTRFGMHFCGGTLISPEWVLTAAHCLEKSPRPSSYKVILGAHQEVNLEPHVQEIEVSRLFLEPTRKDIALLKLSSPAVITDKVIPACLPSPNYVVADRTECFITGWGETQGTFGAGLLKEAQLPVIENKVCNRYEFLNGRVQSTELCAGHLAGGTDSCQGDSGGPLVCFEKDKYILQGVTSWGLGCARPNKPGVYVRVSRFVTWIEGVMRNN
Summary of the method: (§2)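 Purified human plasmin assayed with chromogenic substrate Chromozym PL. Buffer 50 mM Tris-HCl pH 7.5 containing 50 mM NaCl.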

[7] = biological target: T4, Neutrophil elastase (Homo sapiens, UniProt P08246); test: Compound was evaluated for its inhibitory activity against human neutrophil elastase
T4 sequence (P08246 whole entry): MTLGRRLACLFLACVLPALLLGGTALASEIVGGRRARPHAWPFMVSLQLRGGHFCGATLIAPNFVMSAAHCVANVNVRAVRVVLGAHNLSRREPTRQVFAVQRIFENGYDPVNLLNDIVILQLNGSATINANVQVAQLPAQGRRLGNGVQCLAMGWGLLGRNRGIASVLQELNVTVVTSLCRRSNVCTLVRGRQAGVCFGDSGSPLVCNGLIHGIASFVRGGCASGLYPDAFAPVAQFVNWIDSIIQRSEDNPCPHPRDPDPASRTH
Summary of the method: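 Purified human neutrophil elastase with chromogenic substrate N-succinyl-Ala-Ala-Val-pNA. Buffer 50 mM Tris-HCl pH 8.0 containing 2 mM CaCl2.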

[8] = biological target: T5, Cathepsin G (Homo sapiens, UniProt P08311); test: Compound was evaluated for its inhibitory activity against human cathepsin G
T5 sequence (P08311 whole entry): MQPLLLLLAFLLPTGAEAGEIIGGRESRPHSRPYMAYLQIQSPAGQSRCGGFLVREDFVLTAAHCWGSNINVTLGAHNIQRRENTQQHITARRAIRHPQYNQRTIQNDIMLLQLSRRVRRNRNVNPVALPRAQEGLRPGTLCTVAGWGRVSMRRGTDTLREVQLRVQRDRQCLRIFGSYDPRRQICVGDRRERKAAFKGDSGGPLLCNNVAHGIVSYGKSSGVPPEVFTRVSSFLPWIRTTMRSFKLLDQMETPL

[9] = biological target: T3, Plasminogen; test: Compound was evaluated for its inhibitory activity against human plasmin up to a concentration > 1000 nM; NA= not activity; details: in the assay text read “> 10000 nM” for “> 1000 nM”; summary of the method: as §2

Compound | IC50 [2] | IC50 [4] | IC50 [5] | IC50 [7] | other results
CCOC(=O)CN1C(=O)N(CC(=O)OCC)C1=O |  |  |  |  | IC50 [1]: Not Active
COc1ccc(CN2C(=O)N(Cc3ccc(OC)cc3)C2=O)cc1 | 2 nM |  |  |  | 
O=C1N(Cc2ccccc2)C(=O)N1Cc1ccccc1 | 4 nM | 39 nM | 72 nM | 100 nM | half-life [3]: 9.5 h; IC50 [6]: 2900 nM
O=C1N(c2ccc3c(c2)OCO3)C(=O)N1c1ccc2c(c1)OCO2 | 48 nM |  |  |  | 
CCN1C(=O)N(CC)C1=O |  | 39000 nM | 5600 nM | 58 nM | IC50 [8]: 740 nM; IC50 [1]: Not Active; IC50 [6]: > 10000 nM
Cc1ccc(N2C(=O)N(c3ccc(C)cc3)C2=O)cc1 | 140 nM | 200 nM | 2300 nM | 230 nM | NA [9]: inactive
O=C1N(Cc2ccc3c(c2)OCO3)C(=O)N1Cc1ccc2c(c1)OCO2 | 0.85 nM |  |  |  | 
COc1cccc(CN2C(=O)N(Cc3cccc(OC)c3)C2=O)c1 | 2.3 nM |  |  |  | 
